# Measurements taken from ChEMBL document CHEMBL4334543, “Scaffold Hopping-Driven Optimization of 4-(Quinazolin-4-yl)-3,4-dihydroquinoxalin-2(1H)-ones as Novel Tubulin Inhibitors” (ACS Med Chem Lett, 2020).
# The source made the active and inactive calls. The rule behind the calls is not given here.
# Key:
# [1] = test system: KB; experiment: Antiproliferative activity against human KB cells assessed as reduction in cell viability incubated for 72 hrs by SRB assay; assay type: functional
# Procedure, shortened: (§1)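 Sulforhodamine B assay across a human tumor cell line panel, with CA-4 run in parallel as positive control. GI50 is the concentration giving 50% growth inhibition, read from dose–response curves. Values are mean ± SD of at least three independent experiments.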
# [2] = Antiproliferative activity against human KBVIN cells assessed as reduction in cell viability incubated for 72 hrs by SRB assay; assay type: functional; procedure, shortened: as §1
# [3] = test system: MCF7; experiment: Antiproliferative activity against human MCF7 cells assessed as reduction in cell viability incubated for 72 hrs by SRB assay; assay type: functional; details: MCF7, 72 h; procedure, shortened: as §1
# [4] = test system: A549; experiment: Antiproliferative activity against human A549 cells assessed as reduction in cell viability incubated for 72 hrs by SRB assay; assay type: functional; details: A549, 72 h; procedure, shortened: as §1
# [5] = test system: MDA-MB-231; experiment: Antiproliferative activity against human MDA-MB-231 cells assessed as reduction in cell viability incubated for 72 hrs by SRB assay; assay type: functional; details: MDA-MB-231, 72 h; procedure, shortened: as §1
# [6] = test system: MDA-MB-231; experiment: Cell cycle arrest in human MDA-MB-231 cells assessed as increase in accumulation of G2/M phase at 3 times of antiproliferative IC50 incubated for 24 hrs by propidium iodide based flow cytometry; assay type: functional
# Procedure, shortened: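 Cells were fixed in EtOH, stained with propidium iodide in the presence of RNase, and analysed by flow cytometry. Cell count was plotted against linear PI fluorescence.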
# [7] = Potency index, ratio of GI50 of paclitaxel to GI50 of compound for antiproliferative activity against human KBVIN cells assessed as reduction in cell viability incubated for 72 hrs by SRB assay; assay type: functional
# [8] = Solubility of compound at pH 7.4 incubated for 4 hrs by HPLC-UV analysis; assay type: physicochemical; details: buffer
# [9] = Lipophilicity, logP of compound incubated for 24 hrs with stirrer and measured after overnight by HPLC-UV analysis; assay type: physicochemical
# [10] = test system: MDA-MB-231; experiment: Inhibition of tubulin polymerization in human MDA-MB-231 cells at 3 times of antiproliferative IC50 incubated for 24 hrs by DAPI staining based confocal fluorescence microscopy; assay type: functional, cell-based
# Procedure, shortened: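 Cells were fixed in 4% PFA/PBS, immunostained for α-tubulin and counterstained with DAPI. Microtubule networks were imaged by confocal fluorescence microscopy as projections of 15–20 confocal images.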
Compound,GI50 [1],GI50 [2],GI50 [3],GI50 [4],GI50 [5],Activity [6],RatioGI50 [7],solubility at 4 h [8],logP at 24 h [9],inhibition [10]
COc1ccc2c(c1)NC(=O)CN2c1nc(NCCCO)nc2cc(OC)c(OC)cc12,0.516 µM,> 10 µM,0.95 µM,0.997 µM,0.82 µM,,,,,
COc1ccc2c(c1)NC(=O)CN2c1nccc2c1NC=CN2,> 40 µM,> 40 µM,> 40 µM,> 40 µM,> 40 µM,,,,,
COc1ccc2c(c1)NC(=O)CCN2c1nc(C)nc2ccccc12,0.725 µM,0.696 µM,0.933 µM,0.838 µM,0.095 µM,Active,,,,
COc1ccc2c(c1)NC(=O)CN2c1nc(Cl)nc2cccnc12,0.0056 µM,0.0057 µM,0.0084 µM,0.0053 µM,0.0077 µM,Active,340,,,
CNc1nc(N2CC(=O)Nc3cc(OC)ccc32)c2cc(OC)c(OC)cc2n1,0.051 µM,0.506 µM,0.084 µM,0.054 µM,0.074 µM,Active,,,,
CC(=O)O[C@H]1C(=O)[C@@]2(C)[C@H]([C@H](OC(=O)c3ccccc3)[C@]3(O)C[C@H](OC(=O)[C@H](O)[C@@H](NC(=O)c4ccccc4)c4ccccc4)C(C)=C1C3(C)C)[C@]1(OC(C)=O)CO[C@@H]1C[C@@H]2O [PACLITAXEL],0.0041 µM,1.96 µM,0.0083 µM,0.0024 µM,0.0052 µM,,,,,
COc1ccc2c(c1)NC(=O)CN2c1ncnc2ncccc12,0.48 µM,0.65 µM,1.2 µM,0.566 µM,2.29 µM,Active,,,,
COc1ccc2c(c1)C(=O)NCCN2c1nc(C)nc2ccccc12,> 2 µM,> 2 µM,> 2 µM,> 2 µM,> 2 µM,,,,,
COc1ccc2c(c1)NC(=O)CCCN2c1nc(C)nc2ccccc12,5.7 µM,5.56 µM,10.5 µM,5.9 µM,9.7 µM,,,,,
COc1ccc2c(c1)NC(=O)CCCCN2c1nc(C)nc2ccccc12,> 10 µM,> 10 µM,> 10 µM,> 10 µM,> 10 µM,,,,,
COc1ccc2c(c1)NC(=O)CN2c1nc(OC)nc2cc(OC)c(OC)cc12,0.506 µM,0.919 µM,0.968 µM,0.544 µM,0.76 µM,Active,,,,
COc1ccc2c(c1)NC(=O)CN2c1nccc2nccnc12,0.777 µM,0.638 µM,0.908 µM,0.617 µM,0.915 µM,,,,,
COc1ccc2c(c1)NC(=O)CN2c1ncnc2ccc(Br)cc12,0.005 µM,0.005 µM,0.0094 µM,0.0055 µM,0.0096 µM,Active,340,,,
COc1ccc2c(c1)NC(=O)CN2c1cc(C)nc2ccccc12,0.0046 µM,0.0048 µM,,0.0054 µM,0.008 µM,Active,340,10.9 µg/mL,2.96,Active
COc1ccc2c(c1)NC(=O)CN2c1nc(Cl)nc2cc(OC)c(OC)cc12,0.045 µM,0.065 µM,0.082 µM,0.05 µM,0.076 µM,Active,,,,
COc1ccc(/C=C\c2cc(OC)c(OC)c(OC)c2)cc1O [COMBRETASTATIN A4],0.0036 µM,0.0038 µM,0.084 µM,0.0055 µM,0.0082 µM,Active,,,,Active
